The source made the active and inactive calls. The rule behind the calls is not given here.
Columns and labels:
[1] = target: T1, Keap1/Nrf2 (Homo sapiens) (UniProt Q16236+Q14145); experiment: Induction of Nrf2/Keap1 in human HCT116 cells assessed as induction of ARE activity at 20 uM after 12 hrs by luciferase reporter gene assay relative to control; type: cell-based; settings: HCT-116
[2] = target: T1, Keap1/Nrf2 (Homo sapiens); experiment: Induction of Nrf2/Keap1 in human HepG2-ARE-C8 cells assessed as induction of ARE activity at 50 uM after 12 hrs by luciferase reporter gene assay relative to control
HCT-116 [3] = experiment: Cytotoxicity against human HCT116 cells by MTT assay; type: functional, cell-based
Summary of the method: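 HCT116 cells were cultured in McCoy's 5A with 10% FBS and exposed to a range of compound concentrations. MTT was added for 4 h, the solution removed and DMSO added. OD was read at 570 nm, and inhibition calculated as [1 − (OD_test − OD_blank)/(OD_control − OD_blank)] × 100%.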

HCT-116 [4] = experiment: Induction of nuclear translocation of Nrf2 in human HCT116 cells at 20 uM after 24 hrs by Western blot analysis; type: functional, cell-based
HCT-116 [5] = experiment: Induction of nuclear translocation of Nrf2 in human HCT116 cells at 20 uM after 1 to 2 hrs by immunofluorescence staining in presence of MEK1/2 inhibitor PD98059
HCT-116 [6] = experiment: Induction of Nrf2 expression in human HCT116 cells at 20 uM after 2 hrs by Western blot analysis; type: functional, cell-based
HCT-116 [7] = experiment: Induction of HO-1 expression in human HCT116 cells at 20 uM after 8 hrs by Western blot analysis; type: functional, cell-based
HCT-116 [8] = experiment: Induction of NQO-1 expression in human HCT116 cells at 20 uM up to 24 hrs by Western blot analysis in presence of MEK1/2 inhibitor PD98059; type: functional, cell-based
HCT-116 [9] = experiment: Induction of NQO-1 expression in human HCT116 cells at 20 uM after 24 hrs by Western blot analysis; type: functional, cell-based
HCT-116 [10] = experiment: Induction of HO-1 expression in human HCT116 cells at 20 uM up to 24 hrs by Western blot analysis in presence of MEK1/2 inhibitor PD98059; type: functional, cell-based
[11] = target: T2, Nuclear factor erythroid 2-related factor 2 (Homo sapiens) (UniProt Q16236); experiment: Activation of NRF2 in human HCT116 cells assessed as expression of ERK1/2 at 20 uM up to 24 hrs by Western blot analysis; type: cell-based; settings: HCT-116
T2 sequence (whole entry): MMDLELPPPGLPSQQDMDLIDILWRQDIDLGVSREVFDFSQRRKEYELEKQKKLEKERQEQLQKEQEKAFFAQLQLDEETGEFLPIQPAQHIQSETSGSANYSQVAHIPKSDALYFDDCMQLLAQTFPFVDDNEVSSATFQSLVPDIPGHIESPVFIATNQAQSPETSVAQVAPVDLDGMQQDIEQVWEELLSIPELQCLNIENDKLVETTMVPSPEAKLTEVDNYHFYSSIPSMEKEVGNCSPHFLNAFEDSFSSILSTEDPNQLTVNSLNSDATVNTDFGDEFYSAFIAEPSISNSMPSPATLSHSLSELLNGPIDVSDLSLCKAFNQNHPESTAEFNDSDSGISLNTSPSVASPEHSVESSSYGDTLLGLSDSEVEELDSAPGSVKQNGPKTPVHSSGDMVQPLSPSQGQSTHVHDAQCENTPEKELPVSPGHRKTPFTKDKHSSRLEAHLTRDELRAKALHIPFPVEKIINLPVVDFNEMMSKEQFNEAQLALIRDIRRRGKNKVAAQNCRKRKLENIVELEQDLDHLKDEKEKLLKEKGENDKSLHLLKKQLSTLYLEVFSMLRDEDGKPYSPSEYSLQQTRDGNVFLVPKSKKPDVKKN

[12] = target: T1, Keap1/Nrf2 (Homo sapiens); experiment: Induction of Nrf2/Keap1 in human HCT116 cells assessed as induction of ARE activity at 20 uM after 12 hrs by luciferase reporter gene assay in presence of MEK1/2 inhibitor PD98059; type: cell-based; settings: HCT-116
[13] = target: T2, Nuclear factor erythroid 2-related factor 2 (Homo sapiens); experiment: Activation of NRF2 in human HCT116 cells assessed as ERK1/2 phosphorylation at 20 uM after 30 mins to 1 hr by Western blot analysis in presence of MEK1/2 inhibitor PD98059; type: cell-based; settings: HCT-116
[14] = target: T2, Nuclear factor erythroid 2-related factor 2 (Homo sapiens); experiment: Activation of NRF2 in human HCT116 cells assessed as ERK1/2 phosphorylation at 20 uM after 30 mins to 1 hr by Western blot analysis; type: cell-based; settings: HCT-116
HCT-116 [15] = experiment: Induction of nuclear translocation of Nrf2 in human HCT116 cells at 20 uM after 1 hr by Western blot analysis; type: functional, cell-based
[16] = target: T1, Keap1/Nrf2 (Homo sapiens); experiment: Induction of Nrf2/Keap1 in human HCT116 cells assessed as induction of ARE activity after 12 hrs by luciferase reporter gene assay; type: cell-based; settings: HCT-116
HCT-116 [17] = experiment: Induction of Nrf2 expression in human HCT116 cells at 20 uM up to 24 hrs by Western blot analysis in presence of MEK1/2 inhibitor PD98059; type: functional, cell-based
[18] = target: T1, Keap1/Nrf2 (Homo sapiens); experiment: Induction of Nrf2/Keap1 in human HCT116 cells assessed as induction of ARE activity at 80 uM after 12 hrs by luciferase reporter gene assay relative to control; type: cell-based; settings: HCT-116

T1 sequence (Q14145 whole entry, looked up, one chain of several): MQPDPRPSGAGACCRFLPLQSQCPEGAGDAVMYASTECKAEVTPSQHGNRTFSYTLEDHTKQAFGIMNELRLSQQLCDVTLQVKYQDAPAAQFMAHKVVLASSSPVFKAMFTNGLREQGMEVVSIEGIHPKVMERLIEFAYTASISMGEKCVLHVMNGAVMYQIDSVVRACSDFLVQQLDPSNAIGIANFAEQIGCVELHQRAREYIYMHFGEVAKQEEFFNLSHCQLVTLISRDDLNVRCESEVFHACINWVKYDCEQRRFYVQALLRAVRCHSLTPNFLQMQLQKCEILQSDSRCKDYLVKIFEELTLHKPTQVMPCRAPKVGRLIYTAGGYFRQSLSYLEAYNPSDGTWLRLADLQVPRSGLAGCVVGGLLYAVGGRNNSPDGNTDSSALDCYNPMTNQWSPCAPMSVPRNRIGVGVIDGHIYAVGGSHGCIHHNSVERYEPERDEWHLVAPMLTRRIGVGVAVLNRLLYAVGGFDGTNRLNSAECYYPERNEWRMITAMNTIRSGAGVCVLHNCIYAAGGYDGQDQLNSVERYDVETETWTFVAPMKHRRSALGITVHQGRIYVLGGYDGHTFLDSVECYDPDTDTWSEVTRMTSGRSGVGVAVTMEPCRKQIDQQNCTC

Row | fold change (FC) [1] | fold change (FC) [2] | Compound | IC50 (HCT-116 [3]) [µM] | also measured
1 | 1.37 | 2.17 | Cc1cc(O)c(C(=O)/C=C/c2ccc3ccccc3c2)c(=O)o1 | > 100 | 
2 | 8 | 1.2 | Cc1cc(O)c(C(=O)/C=C/c2ccc(Cl)c(Cl)c2)c(=O)o1 | > 100 | 
3 | 7.04 | 3.46 | Cc1cc(O)c(C(=O)/C=C/c2cccc(F)c2)c(=O)o1 | 81.2 | 
4 | 6.48 | 7.37 | COc1ccc(/C=C/C(=O)c2c(O)cc(C)oc2=O)cc1 | > 100 | 
5 | 5.67 | 3.6 | Cc1cc(O)c(C(=O)/C=C/c2ccc(-c3ccccc3)cc2)c(=O)o1 | > 100 | 
6 | 6.97 | 6.28 | Cc1cc(O)c(C(=O)/C=C/c2ccc(Cl)cc2)c(=O)o1 | 87.4 | 
7 | 6.46 | 4.51 | Cc1cc(O)c(C(=O)/C=C/c2cccc(Cl)c2)c(=O)o1 | 66.3 | 
8 | 6.33 | 5.79 | Cc1cc(O)c(C(=O)/C=C/c2ccc(F)cc2)c(=O)o1 | > 100 | 
9 | 4.21 | 6.84 | Cc1cc(O)c(C(=O)/C=C/c2ccccc2)c(=O)o1 | > 100 | 

The next lines start with the compound.

Row | Compound | fold change (FC) [1] | fold change (FC) [2] | IC50 (HCT-116 [3]) [µM] | also measured
10 | Cc1cc(O)c(C(=O)/C=C/c2ccc(Cl)cc2Cl)c(=O)o1 | 5.49 | 3.27 | 88.7 | 
11 | Cc1cc(O)c(C(=O)/C=C/c2ccc(F)c(F)c2)c(=O)o1 | 9.65 | 3.68 | 74.9 | 
12 | Cc1cc(O)c(C(=O)/C=C/c2ccccc2F)c(=O)o1 | 7.08 | 3.04 | > 100 | Activity (HCT-116 [4]): inactive; Activity (HCT-116 [5]): inactive; Activity (HCT-116 [6]): Active; Activity (HCT-116 [7]): Active; Activity (HCT-116 [8]): inactive; Activity (HCT-116 [9]): Active; Activity (HCT-116 [10]): inactive; Activity [11]: inactive; Activity [12]: inactive; Activity [13]: inactive; Activity [14]: Active; Activity (HCT-116 [15]): Active; Activity [16]: Dose-dependent effect; Activity (HCT-116 [17]): inactive
13 | Cc1cc(O)c(C(=O)/C=C/c2ccc([N+](=O)[O-])cc2)c(=O)o1 | 4.77 | 2.48 | 65 | 
14 | CCOc1ccc(/C=C/C(=O)c2c(O)cc(C)oc2=O)cc1 | 4.66 | 5.5 | > 100 | 
15 | Cc1cc(O)c(C(=O)/C=C/c2ccco2)c(=O)o1 | 3.8 | 5.48 | > 100 | 
16 | COc1ccccc1/C=C/C(=O)c1c(O)cc(C)oc1=O | 5.86 | 2.08 | > 100 | 
17 | Cc1cc(O)c(C(=O)/C=C/c2ccc(N(C)C)cc2)c(=O)o1 | 4.55 | 8.09 | > 100 | 
18 | COc1ccc(/C=C/C(=O)c2c(O)cc(C)oc2=O)c(OC)c1 | 8.21 | 6.81 | > 100 | 
19 | Cc1cc(O)c(C(=O)/C=C/c2ccccc2C(F)(F)F)c(=O)o1 | 4.27 | 2.55 | > 100 | 
20 | CC(C)(C)c1cc(O)ccc1O [E319] |  |  | > 100 | fold change (FC) [18]: 5.08
21 | COc1cc(/C=C/C(=O)c2c(O)cc(C)oc2=O)cc(OC)c1OC | 8.58 | 5.25 | > 100 | 
22 | Cc1cc(O)c(C(=O)/C=C/c2ccccc2[N+](=O)[O-])c(=O)o1 | 2.74 | 0.65 | > 100 | 
23 | Cc1cc(O)c(C(=O)/C=C/c2ccc[nH]2)c(=O)o1 | 1.66 | 3.58 | > 100 | 
24 | Cc1cc(O)c(C(=O)/C=C/c2ccccc2Cl)c(=O)o1 | 5.08 | 0.95 | > 100 | 
25 | Cc1cc(O)c(C(=O)/C=C/c2ccc(F)cc2F)c(=O)o1 | 6.93 | 6.98 | 80.3 | 
26 | Cc1cc(O)c(C(=O)/C=C/c2cccs2)c(=O)o1 | 4.53 | 5.96 | > 100 | 
27 | Cc1cc(O)c(C(=O)/C=C/c2ccc(C#N)cc2)c(=O)o1 | 3.68 | 2.07 | 66 | 

Reference: ChEMBL document CHEMBL2406970, “Synthesis and bioevaluation of a series of α-pyrone derivatives as potent activators of Nrf2/ARE pathway (part I)” (Eur J Med Chem, 2013)
